We go through 18 compounds from ChEMBL document CHEMBL4052694, “Discovery of novel 5-oxa-2,6-diazaspiro[3.4]oct-6-ene derivatives as potent, selective, and orally available somatostatin receptor subtype 5 (SSTR5) antagonists for treatment of type 2 diabetes mellitus” (Bioorg Med Chem, 2017).

Values after ≈ are worked out from the molar mass of the structure shown. Active and inactive are the calls of the source. The rule behind the calls is not given here. Some results are limits rather than exact numbers.

hERG (KCNH2), sequence (Q12809 whole entry): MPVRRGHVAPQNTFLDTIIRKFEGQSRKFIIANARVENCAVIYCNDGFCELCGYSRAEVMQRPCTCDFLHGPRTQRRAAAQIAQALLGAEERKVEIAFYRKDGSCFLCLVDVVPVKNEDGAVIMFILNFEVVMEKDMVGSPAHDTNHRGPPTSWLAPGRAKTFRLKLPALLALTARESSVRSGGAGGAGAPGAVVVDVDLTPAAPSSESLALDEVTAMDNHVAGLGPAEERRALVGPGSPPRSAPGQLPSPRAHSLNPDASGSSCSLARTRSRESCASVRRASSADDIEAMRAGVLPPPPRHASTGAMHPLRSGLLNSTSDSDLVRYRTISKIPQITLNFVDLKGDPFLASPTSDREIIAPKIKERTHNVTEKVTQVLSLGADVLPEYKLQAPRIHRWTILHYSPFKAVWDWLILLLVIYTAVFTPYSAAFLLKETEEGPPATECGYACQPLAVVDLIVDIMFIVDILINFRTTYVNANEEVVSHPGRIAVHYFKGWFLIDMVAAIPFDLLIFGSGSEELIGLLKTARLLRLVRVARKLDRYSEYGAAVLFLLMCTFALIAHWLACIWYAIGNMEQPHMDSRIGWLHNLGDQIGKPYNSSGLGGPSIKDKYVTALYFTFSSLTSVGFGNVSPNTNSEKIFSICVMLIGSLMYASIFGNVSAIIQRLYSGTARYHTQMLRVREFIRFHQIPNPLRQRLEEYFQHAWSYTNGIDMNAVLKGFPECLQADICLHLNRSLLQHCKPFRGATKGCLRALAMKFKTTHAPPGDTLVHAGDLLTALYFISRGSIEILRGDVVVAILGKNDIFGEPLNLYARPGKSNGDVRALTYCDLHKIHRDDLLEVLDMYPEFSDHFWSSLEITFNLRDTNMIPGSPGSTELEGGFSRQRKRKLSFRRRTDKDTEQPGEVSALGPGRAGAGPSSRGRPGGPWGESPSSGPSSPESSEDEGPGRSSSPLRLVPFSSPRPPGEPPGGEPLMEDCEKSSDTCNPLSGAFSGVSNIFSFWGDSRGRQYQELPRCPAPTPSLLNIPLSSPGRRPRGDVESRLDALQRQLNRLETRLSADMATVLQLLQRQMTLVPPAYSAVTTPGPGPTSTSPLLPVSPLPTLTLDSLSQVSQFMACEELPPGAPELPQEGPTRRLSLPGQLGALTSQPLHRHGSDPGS

System in the first data set: not listed separately
The data set is described as follows: 1-octanol/aqueous buffer solution partition coefficient, log D of the compound at pH 7.4 by UV-vis/HPLC method.
Details: not given
It is filed as physicochemical. Summed up: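 Octanol/buffer partition coefficient at pH 7.4, estimated chromatographically by HPLC with UV–vis detection, using conditions adapted from a published method.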
With `CCOc1cc(CN2CC3(CC([C@H]4CC[C@@H](C(=O)O)CC4)=NO3)C2)cc(OCC)c1-c1ccc(F)cc1`, the logD amounted to 3.3.
Same read-out and setting: under `CCOc1cc(CN2CC3(CC(N4CC(C(=O)O)C4)=NO3)C2)cc(OCC)c1-c1ccc(F)cc1` stands 2.9; under `CCOc1cc(C(=O)N2CC3(CC(c4ccc(C(=O)O)cc4)=NO3)C2)cc(OCC)c1-c1ccc(F)cc1`, 2.8; under `CCOc1cc(CN2CC3(CC(c4ccc(C(=O)O)cc4)=NO3)C2)cc(OCC)c1-c1ccc(F)cc1`, 3.3.
The same measure, in the same setting: under `CCOc1cc(CN2CC3(CC(c4ccc(C(=O)O)cc4C)=NO3)C2)cc(OCC)c1-c1ccc(F)cc1` stands 3.5.
On the same count and under the same terms, under `CCOc1cc(CN2CC3(CC([C@H]4CC[C@H](C(=O)O)CC4)=NO3)C2)cc(OCC)c1-c1ccc(F)cc1` stands 3.2; under `CCOc1cc(CN2CC3(CC(c4ccccc4C(=O)O)=NO3)C2)cc(OCC)c1-c1ccc(F)cc1`, 3.1.
In turn, `CCOc1cc(C(C)N2CC3(CC(c4ccc(C(=O)O)cc4)=NO3)C2)cc(OCC)c1-c1ccc(F)cc1` (stereo not drawn) showed a logD of 3.6.
Still for that read-out and setting: under `CCOc1cc(CN2CC3(CC(c4ccc(C(=O)O)cc4Cl)=NO3)C2)cc(OCC)c1-c1ccc(F)cc1` stands 3.5.
On the same count and under the same terms, under `CCOc1cc(CN2CC3(CC(N4CCC(C(=O)O)C4)=NO3)C2)cc(OCC)c1-c1ccc(F)cc1` (stereo not drawn) stands 2.9.

A further data set has as its target hERG (KCNH2) (Homo sapiens, UniProt Q12809). The data set is described as follows: Inhibition of human ERG expressed in CHO cells assessed as decrease in peak tail current at 30 uM after 5 mins at -80 mV holding potential by patch clamp assay relative to control. Conditions: CHO cells expressing human ERG. It counts as cell-based. Put shortly:
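hERG-expressing CHO cells grown at 32 °C in Ham's F-12 with 10% FBS and Geneticin. Population patch clamp, perforated with 100 µg/mL amphotericin B. PBS with Ca/Mg outside; 140 mM KCl, 2 mM MgCl2, 1 mM EGTA, 20 mM HEPES pH 7.3 inside. Holding -80 mV, step to 40 mV for 2 s, then -50 mV for 2 s. Peak tail current compared before and after 5 min with compound at 30 µM, n = 4.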
In general terms: The patch-clamp technique gives a direct electrical read-out from membranes.
For the compound `CCOc1cc(CN2CC3(CC([C@H]4CC[C@@H](C(=O)O)CC4)=NO3)C2)cc(OCC)c1-c1ccc(F)cc1`, the inhibition at 5 min, 30 µM stood at 33%.
The same measure, in the same setting: under `CCOc1cc(CN2CC3(CC(N4CC(C(=O)O)C4)=NO3)C2)cc(OCC)c1-c1ccc(F)cc1` stands 8.1%; under `CCOc1cc(C(=O)N2CC3(CC(c4ccc(C(=O)O)cc4)=NO3)C2)cc(OCC)c1-c1ccc(F)cc1`, 7.9%; under `CCOc1cc(CN2CC3(CC(c4ccc(C(=O)O)cc4)=NO3)C2)cc(OCC)c1-c1ccc(F)cc1`, 65%.
Same read-out and setting: under `CCOc1cc(CN2CC3(CC(c4ccc(C(=O)O)cc4C)=NO3)C2)cc(OCC)c1-c1ccc(F)cc1` stands 18%; under `CCOc1cc(CN2CC3(CC([C@H]4CC[C@H](C(=O)O)CC4)=NO3)C2)cc(OCC)c1-c1ccc(F)cc1`, 15%.
Same read-out and setting: under `CCOc1cc(CN2CC3(CC(c4ccccc4C(=O)O)=NO3)C2)cc(OCC)c1-c1ccc(F)cc1` stands 4.5%; under `CCOc1cc(C(C)N2CC3(CC(c4ccc(C(=O)O)cc4)=NO3)C2)cc(OCC)c1-c1ccc(F)cc1` (stereo not drawn), 14%.
As to `CCOc1cc(CN2CC3(CC(c4ccc(C(=O)O)cc4Cl)=NO3)C2)cc(OCC)c1-c1ccc(F)cc1`, the inhibition at 5 min, 30 µM turned out to be 40%.
Same read-out and setting: under `CCOc1cc(CN2CC3(CC(N4CCC(C(=O)O)C4)=NO3)C2)cc(OCC)c1-c1ccc(F)cc1` (stereo not drawn) stands 17%.

A further data set has as its system Mus musculus. In words: Antidiabetic activity in HFD-fed C57BL/6J mouse assessed as increase in insulin secretion at 30 mg/kg, po pretreated for 1 hr followed by glucose challenge by OGTT. It is filed as functional, organism-based.
Details: not given
`Cn1c(=O)cc(N2CCC[C@@H](N)C2)n(Cc2ccccc2C#N)c1=O`: the outcome was Active.

The test system of the next data set is Mus musculus. In words: Antidiabetic activity in HFD-fed C57BL/6J mouse assessed as decrease in blood glucose AUC at 30 mg/kg, po pretreated for 1 hr followed by glucose challenge after 1 hr of compound dosing measured up to 120 mins post glucose challenge by OGTT. It counts as functional, organism-based.
Details: not given
Put shortly: (§1)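 Male C57BL/6J mice on high-fat diet for ten days. Fasted overnight and grouped by weight and blood glucose at 12.5 h. Compound given orally at 1, 3, 10 or 30 mg/kg in 0.5% methylcellulose at 15 h; oral glucose 5 g/kg at 16 h.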
`Cn1c(=O)cc(N2CCC[C@@H](N)C2)n(Cc2ccccc2C#N)c1=O`: the result was Active.

The target of the next data set is T1, Somatostatin receptor type 5 (Mus musculus, UniProt O08858).
T1 sequence (O08858 whole entry): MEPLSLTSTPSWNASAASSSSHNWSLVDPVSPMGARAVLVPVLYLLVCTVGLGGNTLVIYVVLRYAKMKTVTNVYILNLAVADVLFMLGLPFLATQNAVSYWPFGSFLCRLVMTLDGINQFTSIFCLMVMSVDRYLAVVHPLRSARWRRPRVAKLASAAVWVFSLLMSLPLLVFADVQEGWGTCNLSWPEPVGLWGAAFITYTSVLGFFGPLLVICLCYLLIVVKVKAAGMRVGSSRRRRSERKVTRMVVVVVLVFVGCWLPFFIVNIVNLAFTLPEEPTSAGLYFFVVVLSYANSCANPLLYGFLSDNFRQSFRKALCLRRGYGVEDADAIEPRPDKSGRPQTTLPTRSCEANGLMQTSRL
In words: Antagonist activity at mouse SSTR5 expressed in CHO cells assessed as inhibition of SST14-induced forskolin-stimulated intracellular cAMP level incubated for 15 mins followed by forskolin stimulation for 30 mins by HTRF assay. It is filed as functional, cell-based.
Details: not given
Take `CCOc1cc(CN2CC3(CC(c4ccc(C(=O)O)cn4)=NO3)C2)cc(OCC)c1-c1ccc(F)cc1`: the IC50 was determined as 20 nM.
Same read-out and setting: under `CCOc1cc(CN2CC3(CC([C@H]4CC[C@@H](C(=O)O)CC4)=NO3)C2)cc(OCC)c1-c1ccc(F)cc1` stands 210 nM; under `CCOc1cc(CN2CC3(CC(c4ccc(CC(=O)O)cc4)=NO3)C2)cc(OCC)c1-c1ccc(F)cc1`, 74 nM; under `CCOc1cc(CN2CC3(CC(N4CC(C(=O)O)C4)=NO3)C2)cc(OCC)c1-c1ccc(F)cc1`, 120 nM.
The same measure, in the same setting: under `CCOc1cc(C(=O)N2CC3(CC(c4ccc(C(=O)O)cc4)=NO3)C2)cc(OCC)c1-c1ccc(F)cc1` stands greater than 10000 nM.
On the same count and under the same terms, under `CCOc1cc(CN2CC3(CC(CCC(=O)O)=NO3)C2)cc(OCC)c1-c1ccc(F)cc1` stands 220 nM; under `CCOc1cc(CN2CC3(CC(c4ccc(C(=O)O)cc4)=NO3)C2)cc(OCC)c1-c1ccc(F)cc1`, 33 nM; under `CCOc1cc(CN2CC3(CC(c4ccc(C(N)=O)cc4)=NO3)C2)cc(OCC)c1-c1ccc(F)cc1`, 150 nM.
On to `CCOc1cc(CN2CC3(CC(c4cccc(C(=O)O)c4)=NO3)C2)cc(OCC)c1-c1ccc(F)cc1`, for which the IC50 was 260 nM.
Same read-out and setting: under `CCOc1cc(CN2CC3(CC(c4ccc(C(=O)O)cc4C)=NO3)C2)cc(OCC)c1-c1ccc(F)cc1` stands 21 nM.
The same measure, in the same setting: under `CCOc1cc(CN2CC3(CC([C@H]4CC[C@H](C(=O)O)CC4)=NO3)C2)cc(OCC)c1-c1ccc(F)cc1` stands 38 nM; under `CCOc1cc(CN2CC3(CC(c4ccccc4C(=O)O)=NO3)C2)cc(OCC)c1-c1ccc(F)cc1`, greater than 10000 nM.
Same read-out and setting: under `CCOc1cc(C(C)N2CC3(CC(c4ccc(C(=O)O)cc4)=NO3)C2)cc(OCC)c1-c1ccc(F)cc1` (stereo not drawn) stands 2000 nM.
For `CCOc1cc(CN2CC3(CC(c4ccc(C(=O)O)cc4Cl)=NO3)C2)cc(OCC)c1-c1ccc(F)cc1`, the concentration for half-maximal inhibition (IC50) turned out to be 31 nM.
Still for that read-out and setting: under `CCOc1cc(CN2CC3(CC(c4ccccc4)=NO3)C2)cc(OCC)c1-c1ccc(F)cc1` stands 980 nM; under `CCOc1cc(CN2CC3(CC(N4CCC(C(=O)O)C4)=NO3)C2)cc(OCC)c1-c1ccc(F)cc1` (stereo not drawn), 48 nM.
The same measure, in the same setting: under `CCOc1cc(CN2CC3(CC(c4ccc(CO)cc4)=NO3)C2)cc(OCC)c1-c1ccc(F)cc1` stands 430 nM.

For the next data set, the target named is Somatostatin receptor type 5 (Homo sapiens, UniProt P35346). In words: Antagonist activity at human SSTR5 expressed in CHO cells assessed as inhibition of SST14-induced forskolin-stimulated intracellular cAMP level incubated for 15 mins followed by forskolin stimulation for 30 mins by HTRF assay. It counts as functional, cell-based.
Somatostatin receptor type 5 (Homo sapiens, UniProt P35346), sequence (P35346 whole entry): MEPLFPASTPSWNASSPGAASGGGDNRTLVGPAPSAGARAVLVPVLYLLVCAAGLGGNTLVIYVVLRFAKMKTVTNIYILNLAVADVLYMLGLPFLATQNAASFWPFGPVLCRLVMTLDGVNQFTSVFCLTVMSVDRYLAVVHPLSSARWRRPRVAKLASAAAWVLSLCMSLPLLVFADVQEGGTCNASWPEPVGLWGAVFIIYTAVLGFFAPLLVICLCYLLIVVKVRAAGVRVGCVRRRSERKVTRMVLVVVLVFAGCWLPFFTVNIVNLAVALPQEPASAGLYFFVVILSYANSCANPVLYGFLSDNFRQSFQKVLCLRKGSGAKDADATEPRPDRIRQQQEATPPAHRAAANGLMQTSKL
Details: not given
On the technique in general: Changes in cAMP serve as a functional read-out for many G protein-coupled receptors.
With `CCOc1cc(CN2CC3(CC(c4ccc(C(=O)O)cn4)=NO3)C2)cc(OCC)c1-c1ccc(F)cc1`, the half-maximal inhibitory concentration (IC50) came to 61 nM.
On to `CCOc1cc(CN2CC3(CC([C@H]4CC[C@@H](C(=O)O)CC4)=NO3)C2)cc(OCC)c1-c1ccc(F)cc1`, for which the IC50 turned out to be 130 nM.
As for `CCOc1cc(CN2CC3(CC(c4ccc(CC(=O)O)cc4)=NO3)C2)cc(OCC)c1-c1ccc(F)cc1`, the half-maximal inhibitory concentration (IC50) came to 220 nM.
Same read-out and setting: under `CCOc1cc(CN2CC3(CC(N4CC(C(=O)O)C4)=NO3)C2)cc(OCC)c1-c1ccc(F)cc1` stands 200 nM; under `CCOc1cc(C(=O)N2CC3(CC(c4ccc(C(=O)O)cc4)=NO3)C2)cc(OCC)c1-c1ccc(F)cc1`, greater than 10000 nM.
Take `CCOc1cc(CN2CC3(CC(CCC(=O)O)=NO3)C2)cc(OCC)c1-c1ccc(F)cc1`: the IC50 was determined as 3200 nM.
Same read-out and setting: under `CCOc1cc(CN2CC3(CC(c4ccc(C(=O)O)cc4)=NO3)C2)cc(OCC)c1-c1ccc(F)cc1` stands 9 nM.
The same measure, in the same setting: under `CCOc1cc(CN2CC3(CC(c4ccc(C(N)=O)cc4)=NO3)C2)cc(OCC)c1-c1ccc(F)cc1` stands 150 nM.
On the same count and under the same terms, under `CCOc1cc(CN2CC3(CC(c4cccc(C(=O)O)c4)=NO3)C2)cc(OCC)c1-c1ccc(F)cc1` stands 550 nM; under `CCOc1cc(CN2CC3(CC(c4ccc(C(=O)O)cc4C)=NO3)C2)cc(OCC)c1-c1ccc(F)cc1`, 140 nM; under `CCOc1cc(CN2CC3(CC([C@H]4CC[C@H](C(=O)O)CC4)=NO3)C2)cc(OCC)c1-c1ccc(F)cc1`, 30 nM.
For `CCOc1cc(CN2CC3(CC(c4ccccc4C(=O)O)=NO3)C2)cc(OCC)c1-c1ccc(F)cc1`, the concentration for half-maximal inhibition (IC50) is greater than 10000 nM.
Still for that read-out and setting: under `CCOc1cc(C(C)N2CC3(CC(c4ccc(C(=O)O)cc4)=NO3)C2)cc(OCC)c1-c1ccc(F)cc1` (stereo not drawn) stands 95 nM; under `CCOc1cc(CN2CC3(CC(c4ccc(C(=O)O)cc4Cl)=NO3)C2)cc(OCC)c1-c1ccc(F)cc1`, 46 nM; under `CCOc1cc(CN2CC3(CC(c4ccccc4)=NO3)C2)cc(OCC)c1-c1ccc(F)cc1`, 2800 nM.
In the case of `CCOc1cc(CN2CC3(CC(N4CCC(C(=O)O)C4)=NO3)C2)cc(OCC)c1-c1ccc(F)cc1` (stereo not drawn), the half-inhibitory concentration (IC50) is 190 nM.
On the same count and under the same terms, under `CCOc1cc(CN2CC3(CC(c4ccc(CO)cc4)=NO3)C2)cc(OCC)c1-c1ccc(F)cc1` stands 1000 nM.

System in another data set: not listed separately
The data set is described as follows: Solubility of the compound in aqueous buffer solution at pH 6.8 after 18 hrs by HPLC analysis. It is filed as physicochemical.
Details: not given
Summed up:
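0.4 mg compound in 0.4 mL aqueous buffer, pH 6.8 (Japanese Pharmacopoeia second disintegration fluid). Shaken at 500 rpm at 37 °C for 18 h, then filtered; dissolved concentration measured by HPLC.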
The compound `CCOc1cc(CN2CC3(CC(c4ccc(C(=O)O)cc4)=NO3)C2)cc(OCC)c1-c1ccc(F)cc1` registered a solubility at 18 h of 1.3 µg/mL (≈ 2.58 µM).

The test system of the next data set is Mus musculus. In words: Antidiabetic activity in HFD-fed C57BL/6J mouse assessed as decrease in blood glucose level at 30 mg/kg, po pretreated for 1 hr followed by glucose challenge by OGTT. It is filed as functional, organism-based.
Details: not given
Put shortly:
as §1
As for `Cn1c(=O)cc(N2CCC[C@@H](N)C2)n(Cc2ccccc2C#N)c1=O`, the outcome was Active.

Usually logD stands for the decadic logarithm of the distribution of all forms, ionised or not, between an organic phase and buffer at a given pH. One may read the inhibition as the drop in the measured response relative to a control, in per cent. In general, IC50 refers to the midpoint of a concentration-inhibition curve. Broadly, the solubility is how much of the substance goes into solution per volume.
